Results on 21 compounds are retold here after ChEMBL document CHEMBL4477171, “Identification of PTP1B and α-Glucosidase Inhibitory Serrulatanes from Eremophila spp. by Combined use of Dual High-Resolution PTP1B and α-Glucosidase Inhibition Profiling and HPLC-HRMS-SPE-NMR” (J Nat Prod, 2016).

Activity calls are given as the source filed them. No cut-off for these calls is given here.

Test [1] deals with T1, Tyrosine-protein phosphatase non-receptor type 1 (Homo sapiens, UniProt P18031).
T1 sequence (P18031 whole entry): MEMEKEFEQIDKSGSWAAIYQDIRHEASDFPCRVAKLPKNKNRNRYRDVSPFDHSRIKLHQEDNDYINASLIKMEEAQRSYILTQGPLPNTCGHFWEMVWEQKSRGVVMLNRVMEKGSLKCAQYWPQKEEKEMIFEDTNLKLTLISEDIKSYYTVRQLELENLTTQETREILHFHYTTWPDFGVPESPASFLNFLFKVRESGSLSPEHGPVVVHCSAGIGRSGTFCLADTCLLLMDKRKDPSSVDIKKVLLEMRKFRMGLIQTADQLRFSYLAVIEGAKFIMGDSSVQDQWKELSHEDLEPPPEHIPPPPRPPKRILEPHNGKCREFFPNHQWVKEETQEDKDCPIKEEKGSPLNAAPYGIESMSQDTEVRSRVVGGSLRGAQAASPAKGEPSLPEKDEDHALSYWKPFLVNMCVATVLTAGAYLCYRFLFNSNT
Kind of test: Inhibition of GST-tagged human PTP1B expressed in Escherichia coli using pNPP substrate assessed as reduction in p-nitrophenol release. A digest of the protocol: (§1)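 Compounds were dissolved in MeOH as dilution series, dispensed in triplicate and dried. Residues were taken up in DMSO in 50 mM Tris/50 mM bis-Tris buffer with 100 mM NaCl, pH 7.0, at 25 °C. Final conditions were 10% DMSO, 1 mM EDTA, 0.5 mM pNPP and 2 mM DTT. After a 10 min preincubation, recombinant human PTP1B (0.05 μg/well) was added to start the reaction. A405 was read every 30 s for 10 min. Inhibition was calculated from the rate slope against the blank, and IC50 from dose–response curves.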

Test [2] concerns the target T1, Tyrosine-protein phosphatase non-receptor type 1. Put plainly: (§2) Inhibition of recombinant human PTP1B preincubated for 10 mins followed by protein addition using pNPP substrate. A digest of the protocol:
as §1

In the next test the test system is Saccharomyces cerevisiae. Put plainly: Inhibition of Saccharomyces cerevisiae alpha-glucosidase type-1 pre-incubated for 10 mins before pNPG substrate addition assessed as reduction in p-nitrophenol release. In outline: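 Dried residues were dissolved in 25% DMSO in 0.1 M phosphate buffer, pH 6.9, at 25 °C. α-Glucosidase was added to 0.25 U/mL final (6.25% DMSO final) and preincubated for 10 min. The reaction was started with pNPG (1.25 mM final). A405 was read every 30 s for 10 min, and inhibition was taken from the cleavage rate relative to the blank.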

For test [3], the target named is T2, Tyrosine-protein phosphatase non-receptor type 1 (Homo sapiens) (UniProt P18031).
T2 sequence (whole entry): T1 sequence (P18031 whole entry)
The test is described as §2. In outline: as §1

For orientation: IC50 means the concentration that gives 50% inhibition. `COc1cc(O)c2c3c1-c1ccc(O)cc1[C@@H]1Oc4ccccc4[C@@H](CC2=O)[C@@H]31`: the IC50 in test [1] lay within 3.5 to 7.6 µM. Same read-out and setting: then `C=C(CCC=C(C)C)[C@H]1CC[C@]2(C)CCCC(=C)[C@H]2C1` [LOBOPHYTUMIN C], with 7.8 µM; and `O=C1c2c(O)cc(O)c3c2[C@@H]2[C@@H](c4ccccc4O[C@H]2c2cccc(O)c2-3)[C@H]1O` [OHIOENSIN G], with 3.5 to 7.6 µM.

For the compound `CC(C)CC(=O)OC[C@H](C)CCC[C@H](C)[C@@H]1CC[C@@H](C)c2c1cc(C(=O)O)c(O)c2O`, the IC50 in test [2] was found to be 3.44 µM. For the compound `COc1cc(O)c2c(c1)O[C@H](c1ccc(O)cc1)CC2=O`, in the test on Saccharomyces cerevisiae, the inhibition result is “Active”. Regarding `C[C@@H](CO)CCC[C@H](C)[C@@H]1CC[C@@H](C)c2c1cc(C(=O)O)c(O)c2O`, the IC50 in test [2] is 1260 µM. Still for that read-out and setting: then `CCCC(=O)OC[C@H](C)CCC[C@H](C)[C@@H]1CC[C@@H](C)c2c1cc(C(=O)O)c(O)c2O`, with 7.67 µM. `O=C1C[C@@H]2c3ccccc3O[C@H]3c4cc(O)ccc4-c4c(O)cc(O)c1c4[C@H]23` [OHIOENSIN A]: the IC50 in test [1] was 3.5 to 7.6 µM. With `C[C@@H](CO)CCC[C@H](C)[C@@H]1CC[C@@H](C)c2c(O)cc(C(=O)O)cc21`, the inhibition entry in the test with Saccharomyces cerevisiae is “Active”.

On to `C/C(=C\CC[C@H](C)[C@@H]1CC[C@@H](C)c2c(O)cc(C(=O)O)cc21)CO`, for which, in the test on Saccharomyces cerevisiae, the inhibition entry is “Active”. In the case of `CC(C)=CCC[C@H](C)[C@@H]1CC[C@@H](C)c2c1cc(C(=O)O)c(O)c2O`, the inhibition entry in test [3] was “Active”.

As to `C[C@H](CCC[C@H](C)[C@@H]1CC[C@@H](C)c2c(O)cc(C(=O)O)cc21)COC(=O)CCc1ccccc1`, the inhibition result in test [3] was “Active”.

`C/C(C=O)=C\CC[C@H](C)[C@@H]1CC[C@@H](C)c2c(O)cc(C(=O)O)cc21`: the inhibition result with Saccharomyces cerevisiae is “Active”.

In the case of `CC(C)=CCC(=O)OC[C@H](C)CCC[C@H](C)[C@@H]1CC[C@@H](C)c2c(O)cc(C(=O)O)cc21`, the inhibition entry in test [3] is “Active”.

With `O=C1C[C@]2(O)c3ccccc3O[C@H]3c4cc(O)ccc4-c4c(O)cc(O)c1c4[C@@H]32` [OHIOENSIN F], the IC50 in test [1] is 3.5 to 7.6 µM.

In the case of `COc1cc(/C=C/C(=O)OC[C@H](C)CCC[C@H](C)[C@@H]2CC[C@@H](C)c3c2cc(C(=O)O)c(O)c3O)ccc1O`, the inhibition result in test [3] is “Active”. With `C[C@H](CCC[C@H](C)[C@@H]1CC[C@@H](C)c2c(O)cc(C(=O)O)cc21)COC(=O)/C=C/c1ccccc1`, the IC50 in test [2] was 6.27 µM. `C=C1CC[C@@H]2[C@H]1[C@H]1[C@@H](C(C)CC(=O)C=C(C)C)CC[C@]12C` (stereo partly specified): in test [1], the IC50 is 5.9 µM. Take `C[C@H](CCC[C@H](C)[C@@H]1CC[C@@H](C)c2c1cc(C(=O)O)c(O)c2O)COC(=O)/C=C/c1ccc(O)c(O)c1`: in test [3], the inhibition entry is “Active”. As for `OC[C@H]1O[C@@H](O[C@@H]2c3ccccc3[C@H](O)C[C@H]2O)[C@H](O)[C@@H](O)[C@@H]1O`, the IC50 in test [1] stood at 5.5 µM. Consider `CC1=CCC[C@H]2[C@@H](C)[C@@](C)(CC3=C(O)C(=O)C=C(CCCS(=O)(=O)O)C3=O)CC[C@]12C`, for which the IC50 in test [1] was 1.5 µM.
